This is an account of results in ChEMBL document CHEMBL1127378, “Influence of lipophilicity on the biological activity of cyclic pseudopeptide NK-2 receptor antagonists” (J Med Chem, 1994).

The nature of test [1]: Tested for capacity factors by reversed phase HPLC (C18, solvent system 1).
In test [2] the target is T1, Substance-K receptor (Oryctolagus cuniculus, UniProt P79218).
T1 sequence (P79218 whole entry): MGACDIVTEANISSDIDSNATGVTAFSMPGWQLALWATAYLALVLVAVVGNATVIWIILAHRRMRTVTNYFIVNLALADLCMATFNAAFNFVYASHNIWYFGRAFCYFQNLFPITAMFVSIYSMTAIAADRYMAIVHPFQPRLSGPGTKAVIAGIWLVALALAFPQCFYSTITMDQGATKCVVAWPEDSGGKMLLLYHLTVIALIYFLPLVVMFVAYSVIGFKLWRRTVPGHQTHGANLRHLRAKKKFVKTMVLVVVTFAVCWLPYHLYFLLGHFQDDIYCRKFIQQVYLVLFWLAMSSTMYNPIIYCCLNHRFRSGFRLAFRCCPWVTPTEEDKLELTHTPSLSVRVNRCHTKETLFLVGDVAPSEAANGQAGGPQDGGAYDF
Kind of test: Antagonist activity at NK-2 tachykinin receptors in rabbit pulmonary artery. The class given is functional. To be noted: for Kb: read-out: pA2 (converted). The method, boiled down:
(§1)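 Isolated tissues from male New Zealand rabbits (2.5-3 kg) or male Syrian golden hamsters (90-130 g). Endothelium-denuded pulmonary artery strips (rabbit) or tracheal rings (hamster) were used for isometric tension in oxygenated (96% O2/4% CO2) Krebs. Thiorphan, captopril and bestatin were added 15 min before agonist. Cumulative NKA curves were repeated after 15 min antagonist incubation, with one concentration per experiment and at least three concentrations. pA2 came from constrained Schild plots (≥9 experiments).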

The target in test [3] is T2, Substance-K receptor (Mesocricetus auratus, UniProt P51144).
T2 sequence (P51144 whole entry): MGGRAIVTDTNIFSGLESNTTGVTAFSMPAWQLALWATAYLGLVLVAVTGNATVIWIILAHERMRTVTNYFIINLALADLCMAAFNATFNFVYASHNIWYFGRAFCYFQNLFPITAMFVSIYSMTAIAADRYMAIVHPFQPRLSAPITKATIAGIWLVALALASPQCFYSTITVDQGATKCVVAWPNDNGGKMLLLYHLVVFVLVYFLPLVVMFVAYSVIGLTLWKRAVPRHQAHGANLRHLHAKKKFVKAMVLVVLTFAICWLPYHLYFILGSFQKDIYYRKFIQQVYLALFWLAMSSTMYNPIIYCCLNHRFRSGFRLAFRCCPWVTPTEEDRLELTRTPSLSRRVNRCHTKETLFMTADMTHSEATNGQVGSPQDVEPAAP
Kind of test: Tested for antagonist activity at NK-2 tachykinin receptors in hamster trachea. The class given is functional. The settings on record: for Kb: read-out: pA2 (converted). The method, boiled down:
as §1

Test [4] has as its target T3, Substance-K receptor (Oryctolagus cuniculus) (UniProt P79218).
T3 sequence (whole entry): T1 sequence (P79218 whole entry)
The settings on record: filed as agonist.

Test [5] concerns the target T3, Substance-K receptor (Oryctolagus cuniculus).
In test [6] the target is T1, Substance-K receptor. Kind of test: Tested for antagonist activity at NK-2 tachykinin receptors in rabbit pulmonary artery. The settings on record: read-out: pA2 (converted).

SMILES strings stand for the structures. Where a SMILES comes first, the peptide text is derived from it. [ ]: non-standard residue; d: D form. Cha = N[C@@H](CC1CCCCC1)C(=O)O; βAla = NCCC(=O)O

`CC(C)C[C@@H]1CN[C@@H](Cc2ccccc2)C(=O)N[C@H](CCC(N)=O)C(=O)N[C@@H](Cc2c[nH]c3ccccc23)C(=O)N[C@H](Cc2ccccc2)C(=O)NCCC(=O)N1` had a k' in test [1] of 10.5.
With `CC(C)C[C@@H]1NC(=O)CCNC(=O)[C@H](Cc2ccccc2)NC(=O)[C@H](Cc2c[nH]c3ccccc23)NC(=O)[C@H](CCC(N)=O)NC(=O)[C@H](CC2CCCCC2)NC1=O` (cyclo([Cha]QWF[βAla]L)), the Kb on Substance-K receptor [2] is 1.45 µM; on Substance-K receptor [3], 0.0316 µM.
On to `CC(C)C[C@@H]1CN[C@@H](CC(=O)O)C(=O)N[C@H](CCC(N)=O)C(=O)N[C@@H](Cc2c[nH]c3ccccc23)C(=O)N[C@H](Cc2ccccc2)C(=O)NCCC(=O)N1`, for which the k' in test [1] stood at 7.9.
Consider `CC(C)C[C@@H]1CN[C@@H](CC(=O)O)C(=O)N[C@@H](CCC(N)=O)C(=O)N[C@@H](Cc2c[nH]c3ccccc23)C(=O)N[C@@H](Cc2ccccc2)C(=O)NCCC(=O)N1`, for which the Kb at Substance-K receptor [2] was 1.07 µM; at Substance-K receptor [3] it was 0.0676 µM.
`CC(C)C[C@@H]1CN[C@@H](CC(C)C)C(=O)N[C@H](CCC(N)=O)C(=O)N[C@@H](Cc2c[nH]c3ccccc23)C(=O)N[C@H](Cc2ccccc2)C(=O)NCCC(=O)N1` had a k' in test [1] of 9.9.
As usually defined, the pA2 is the negative logarithm of the molar antagonist concentration that doubles the agonist concentration needed for the same response. Turning to `CC(C)C[C@@H]1CN[C@@H](CCCCN)C(=O)N[C@H](CCC(N)=O)C(=O)N[C@@H](Cc2c[nH]c3ccccc23)C(=O)N[C@H](Cc2ccccc2)C(=O)NCCC(=O)N1`, the pA2 result in test [4] is “Agonist”. This molecule also registered a k' in test [1] of 6.8. The molecule also gave a pD2 in test [5] of 5.96.
Turning to `CC(C)C[C@@H]1CN[C@@H](CC2CCCCC2)C(=O)N[C@@H](CCC(N)=O)C(=O)N[C@@H](Cc2c[nH]c3ccccc23)C(=O)N[C@@H](Cc2ccccc2)C(=O)NCCC(=O)N1`, the Kb is 0.0389 µM on Substance-K receptor [6] and 0.000871 µM on Substance-K receptor [3].
Molecule `CC(C)C[C@@H]1CN(C)[C@@H](CC2CCCCC2)C(=O)N[C@H](CCC(N)=O)C(=O)N[C@@H](Cc2c[nH]c3ccccc23)C(=O)N[C@H](Cc2ccccc2)C(=O)NCCC(=O)N1` gave a k' in test [1] of 13.1.
For `CC(C)C[C@@H]1CN[C@@H](Cc2ccc3ccccc3c2)C(=O)N[C@@H](CCC(N)=O)C(=O)N[C@@H](Cc2c[nH]c3ccccc23)C(=O)N[C@@H](Cc2ccccc2)C(=O)NCCC(=O)N1`, the figures for the pA2 at Substance-K receptor [2] and at Substance-K receptor [3] were 7.37 and 8.79, respectively.
`CC(C)C[C@@H]1CN[C@@H](CCCCNC(=O)OCc2ccccc2)C(=O)N[C@H](CCC(N)=O)C(=O)N[C@@H](Cc2c[nH]c3ccccc23)C(=O)N[C@H](Cc2ccccc2)C(=O)NCCC(=O)N1`: the k' in test [1] came out at 11.9.
On to `CSCC[C@@H]1NC[C@@H](CC(C)C)NC(=O)CCNC(=O)[C@H](Cc2ccccc2)NC(=O)[C@H](Cc2c[nH]c3ccccc23)NC(=O)[C@H](CCC(N)=O)NC1=O`, for which the Kb at Substance-K receptor [2] was 0.224 µM; at Substance-K receptor [3] it was 0.0129 µM.
Take `CC(C)C[C@@H]1CN(C)[C@@H](CC2CCCCC2)C(=O)N[C@@H](CCC(N)=O)C(=O)N[C@@H](Cc2c[nH]c3ccccc23)C(=O)N[C@@H](Cc2ccccc2)C(=O)NCCC(=O)N1`: the Kb on Substance-K receptor [2] was 0.117 µM; on Substance-K receptor [3], 0.0038 µM.
Consider `CC(C)C[C@@H]1CN[C@@H](CCC(=O)NCc2ccccc2)C(=O)N[C@@H](CCC(N)=O)C(=O)N[C@@H](Cc2c[nH]c3ccccc23)C(=O)N[C@@H](Cc2ccccc2)C(=O)NCCC(=O)N1`, for which the Kb is 0.0155 µM at Substance-K receptor [2] and 0.00055 µM at Substance-K receptor [3].
`CC(C)C[C@@H]1CN[C@@H](CC(N)=O)C(=O)N[C@H](CCC(N)=O)C(=O)N[C@@H](Cc2c[nH]c3ccccc23)C(=O)N[C@H](Cc2ccccc2)C(=O)NCCC(=O)N1` displayed a k' in test [1] of 7.7.
In test [1], `CC(C)C[C@@H]1CN[C@@H](Cc2ccc3ccccc3c2)C(=O)N[C@H](CCC(N)=O)C(=O)N[C@@H](Cc2c[nH]c3ccccc23)C(=O)N[C@H](Cc2ccccc2)C(=O)NCCC(=O)N1` came in with a k' of 12.
With `CC(C)C[C@@H]1CN[C@@H](Cc2ccccc2)C(=O)N[C@@H](CCC(N)=O)C(=O)N[C@@H](Cc2c[nH]c3ccccc23)C(=O)N[C@@H](Cc2ccccc2)C(=O)NCCC(=O)N1`, the results for the Kb on Substance-K receptor [2] and on Substance-K receptor [3] were 0.0794 µM and 0.0186 µM, respectively.
In turn, `CC(C)C[C@@H]1CN[C@@H](CC2CCCCC2)C(=O)N[C@H](CCC(N)=O)C(=O)N[C@@H](Cc2c[nH]c3ccccc23)C(=O)N[C@H](Cc2ccccc2)C(=O)NCCC(=O)N1` returned a k' in test [1] of 11.6.
In test [1], `CSCC[C@@H]1NC[C@@H](CC(C)C)NC(=O)CCNC(=O)[C@@H](Cc2ccccc2)NC(=O)[C@H](Cc2c[nH]c3ccccc23)NC(=O)[C@@H](CCC(N)=O)NC1=O` came in with a k' of 9.6.
In the case of `CC(C)C[C@@H]1CN[C@@H](CCCCN)C(=O)N[C@@H](CCC(N)=O)C(=O)N[C@@H](Cc2c[nH]c3ccccc23)C(=O)N[C@@H](Cc2ccccc2)C(=O)NCCC(=O)N1`, the Kb on Substance-K receptor [3] is 0.309 µM.
For the molecule `CC(C)C[C@@H]1CN[C@@H](CC(N)=O)C(=O)N[C@@H](CCC(N)=O)C(=O)N[C@@H](Cc2c[nH]c3ccccc23)C(=O)N[C@@H](Cc2ccccc2)C(=O)NCCC(=O)N1`, the Kb is 0.692 µM on Substance-K receptor [2] and 0.11 µM on Substance-K receptor [3].
`CC(C)C[C@@H]1CN[C@@H](CCCCNC(=O)OCc2ccccc2)C(=O)N[C@@H](CCC(N)=O)C(=O)N[C@@H](Cc2c[nH]c3ccccc23)C(=O)N[C@@H](Cc2ccccc2)C(=O)NCCC(=O)N1`: the Kb is 0.129 µM on Substance-K receptor [2] and 0.00676 µM on Substance-K receptor [3].
On the same counts, the results for `CC(C)C[C@@H]1CN[C@@H](CC(C)C)C(=O)N[C@@H](CCC(N)=O)C(=O)N[C@@H](Cc2c[nH]c3ccccc23)C(=O)N[C@@H](Cc2ccccc2)C(=O)NCCC(=O)N1` are 0.112 µM and 0.0158 µM.
`CC(C)C[C@@H]1CN[C@@H](CCC(=O)NCc2ccccc2)C(=O)N[C@H](CCC(N)=O)C(=O)N[C@@H](Cc2c[nH]c3ccccc23)C(=O)N[C@H](Cc2ccccc2)C(=O)NCCC(=O)N1` displayed a k' in test [1] of 11.1.
